Data: ChEMBL document CHEMBL1148012, “Synthesis, inhibition and binding of simple non-nitrogen inhibitors of monoamine transporters” (Bioorg Med Chem, 2007)

Key:
[1] = target: T1, Sodium-dependent dopamine transporter (Homo sapiens, UniProt Q01959); assay: Displacement of [125I]RTI55 from human DAT expressed in COS1 cell membrane; type: cell membranes, COS-1
In short: (§1)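 Membranes from COS-1 cells stably transfected with hDAT or hSERT (pIRES, blasticidin selection), homogenised and washed, resuspended in PBSCM. Filtration onto PEI-soaked GF/B filters, scintillation counting.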

[2] = target: T2, Sodium-dependent serotonin transporter (Homo sapiens, UniProt P31645); assay: Displacement of [125I]RTI55 from human SERT expressed in COS1 cell membrane; type: cell membranes, COS-1; in short: as §1
T2 sequence (P31645 whole entry): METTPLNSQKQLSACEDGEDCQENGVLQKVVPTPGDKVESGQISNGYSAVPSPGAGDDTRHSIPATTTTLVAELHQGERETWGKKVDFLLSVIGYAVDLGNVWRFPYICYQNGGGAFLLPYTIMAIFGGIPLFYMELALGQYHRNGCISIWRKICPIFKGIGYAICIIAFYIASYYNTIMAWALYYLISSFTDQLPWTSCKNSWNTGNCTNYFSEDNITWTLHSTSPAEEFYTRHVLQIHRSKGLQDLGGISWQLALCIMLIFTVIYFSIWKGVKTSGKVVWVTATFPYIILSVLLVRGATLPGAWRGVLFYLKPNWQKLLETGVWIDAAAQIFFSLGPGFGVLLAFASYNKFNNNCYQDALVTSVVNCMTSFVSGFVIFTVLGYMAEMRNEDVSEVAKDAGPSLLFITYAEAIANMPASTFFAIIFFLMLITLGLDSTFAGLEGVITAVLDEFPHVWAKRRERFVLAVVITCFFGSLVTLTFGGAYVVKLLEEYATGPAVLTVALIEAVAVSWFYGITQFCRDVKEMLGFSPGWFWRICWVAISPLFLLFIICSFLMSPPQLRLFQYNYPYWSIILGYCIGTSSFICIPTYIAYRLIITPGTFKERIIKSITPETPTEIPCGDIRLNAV

[3] = target: T3, Sodium-dependent noradrenaline transporter (Homo sapiens, UniProt P23975); assay: Displacement of [125I]RTI55 from human NET expressed in COS1 cell membrane; type: cell membranes, COS-1
T3 sequence (P23975 whole entry): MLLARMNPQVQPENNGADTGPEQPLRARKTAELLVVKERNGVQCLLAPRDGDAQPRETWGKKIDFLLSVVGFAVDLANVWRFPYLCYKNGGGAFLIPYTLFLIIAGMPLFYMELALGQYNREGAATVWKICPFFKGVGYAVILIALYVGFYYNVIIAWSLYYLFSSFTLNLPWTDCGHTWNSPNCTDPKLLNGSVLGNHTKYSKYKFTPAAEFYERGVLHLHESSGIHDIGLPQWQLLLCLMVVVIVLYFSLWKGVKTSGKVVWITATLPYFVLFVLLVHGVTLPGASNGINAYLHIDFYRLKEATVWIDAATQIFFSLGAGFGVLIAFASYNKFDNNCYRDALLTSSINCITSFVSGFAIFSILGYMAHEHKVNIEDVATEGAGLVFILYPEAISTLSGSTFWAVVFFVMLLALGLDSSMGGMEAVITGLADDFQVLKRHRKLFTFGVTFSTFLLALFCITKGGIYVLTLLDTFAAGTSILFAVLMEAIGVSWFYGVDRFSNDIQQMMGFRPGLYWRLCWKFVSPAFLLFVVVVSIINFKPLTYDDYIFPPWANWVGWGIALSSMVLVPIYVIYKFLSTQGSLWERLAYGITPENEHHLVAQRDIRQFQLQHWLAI

[4] = target: T1, Sodium-dependent dopamine transporter; assay: Inhibition of [3H]DA uptake in human DAT expressed in COS1 cell membrane; type: functional, cell-based, COS-1
In short: (§2)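 Intact COS-1 cells stably expressing hDAT, grown two days at 37 °C, washed in PBSCM pH 7.4. Drug dilutions preincubated 30 min, then 30–100 nM [3H]DA added with drug. Uptake 10 min at 20 °C, stopped by aspiration and washing. Accumulated radioactivity counted after solubilising cells in scintillant. IC50 determined.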

[5] = target: T3, Sodium-dependent noradrenaline transporter; assay: Inhibition of [3H]DA uptake in human NET expressed in COS1 cell membrane; type: functional, cell-based, COS-1
[6] = target: T2, Sodium-dependent serotonin transporter; assay: Inhibition of [3H]SER uptake in human SERT expressed in COS1 cell membrane; type: functional, cell-based, COS-1
In short: as §2, with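 “hSERT,” for “hDAT,”, “[3H]5-HT” for “[3H]DA”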

T1 sequence (Q01959 whole entry): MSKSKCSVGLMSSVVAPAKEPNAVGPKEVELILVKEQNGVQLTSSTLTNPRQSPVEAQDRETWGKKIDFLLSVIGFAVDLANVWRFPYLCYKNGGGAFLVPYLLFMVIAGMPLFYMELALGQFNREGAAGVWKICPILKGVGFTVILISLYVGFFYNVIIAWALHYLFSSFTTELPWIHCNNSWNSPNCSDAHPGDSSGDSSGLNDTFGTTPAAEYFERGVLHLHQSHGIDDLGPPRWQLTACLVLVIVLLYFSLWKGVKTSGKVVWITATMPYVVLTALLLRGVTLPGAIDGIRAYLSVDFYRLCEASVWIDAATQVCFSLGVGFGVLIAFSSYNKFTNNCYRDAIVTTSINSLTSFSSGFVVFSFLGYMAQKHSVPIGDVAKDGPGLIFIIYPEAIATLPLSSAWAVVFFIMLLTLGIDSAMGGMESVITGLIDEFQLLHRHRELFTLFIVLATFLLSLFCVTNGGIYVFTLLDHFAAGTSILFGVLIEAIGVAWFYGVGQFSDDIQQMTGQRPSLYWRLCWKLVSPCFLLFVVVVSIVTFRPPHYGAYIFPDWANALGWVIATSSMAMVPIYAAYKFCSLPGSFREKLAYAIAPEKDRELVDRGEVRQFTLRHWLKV

Structure (SMILES)	Ki [1] [µM]	Ki [2] [µM]	Ki [3] [µM]	Ki [4] [µM]	Ki [5] [µM]	Ki [6] [µM]
COC(=O)c1ccccc1-c1ccc2ccccc2c1	4.06	620	46.7	–	–	–
COC(=O)[C@@H]1CCCCC[C@@H]1c1ccc(-c2ccccc2)cc1	313	73	51	–	–	–
COC(=O)C1=C(c2cccc(Cl)c2)CCCC1	22	1180	339	26	871	–
COC(=O)C1=C(c2ccc3ccccc3c2)CCCC1	12	109	81	1.5	10	–
COC(=O)C1=C(c2ccc(-c3ccccc3)cc2)CCCC1	264	841	215	–	–	–
COC(=O)C1=C(c2ccc(C(C)(C)C)cc2)CCCC1	605	2250	1100	–	–	–
COC(=O)C1=C(c2ccc(-c3ccccc3)cc2)CCCCC1	2	32	13	0.81	3.9	–
C/C=C/C1=C(c2ccc(Cl)c(Cl)c2)CCCC1	11	381	255	42	–	–
COC(=O)C1=C(c2ccc(C(C)(C)C)cc2)CCCCC1	884	1040	62	–	–	–
COC(=O)C1=C(c2cccc(Cl)c2)CCC1	34	2240	470	3.3	285	–
COC(=O)C1=C(c2ccc(OC)cc2)CCC1	140	2690	550	6.3	1390	–
COC(=O)C1=C(c2cccc(N)c2)CCC1	875	1950	1320	121	247	2900
COC(=O)C1=C(c2ccc([N+](=O)[O-])cc2)CCC1	6.54	1140	111	–	–	–
COC(=O)C1=C(c2ccc(OC(F)(F)F)cc2)CCC1	2650	3800	2880	–	–	–
COC(=O)C1=C(c2ccc(C(C)=O)cc2)CCC1	335	296	240	49	646	1160
COC(=O)C1=C(c2ccc(Cl)cc2)CCCC1	85	1860	993	0.589	314	–
COC(=O)C1=C(c2cccc([N+](=O)[O-])c2)CCCC1	239	28.7	121	–	–	–
COC(=O)C1=C(c2ccc(Cl)c(Cl)c2)CCCCC1	1.36	149	15	0.515	4.72	–
COC(=O)[C@@H]1CCCC[C@@H]1c1ccccc1	975	1510	1360	–	–	–
COC(=O)[C@@H]1CCCC[C@@H]1c1ccc(-c2ccccc2)cc1	830	390	658	–	–	–
COC(=O)C1=C(c2ccccc2)CCCC1	630	668	2500	–	–	–
COC(=O)C1=C(c2cccc(C(F)(F)F)c2)CCCC1	1050	5020	2110	–	–	–
COC(=O)[C@@H]1CCCCC[C@@H]1c1ccc(C(C)(C)C)cc1	1140	1800	94	–	–	–
CCOC(=O)C1=C(c2ccc(Cl)c(Cl)c2)CCNC1	0.922	0.217	2.5	–	–	–
COC(=O)C1=C(c2ccc(Cl)c(Cl)c2)CCC1	1.9	785	11	5.5	28	–

Structure (SMILES)	Ki [1] [µM]	Ki [2] [µM]	Ki [3] [µM]	Ki [4] [µM]	Ki [5] [µM]	Ki [6] [µM]
CCOC(=O)C1=C(c2ccc3ccccc3c2)CCNC1	0.079	0.44	0.268	–	–	–
COC(=O)[C@@H]1CCCC[C@@H]1c1cccc(C(F)(F)F)c1	569	1910	991	–	–	–
COC(=O)[C@@H]1CCCC[C@@H]1c1ccc(C(C)(C)C)cc1	766	9120	675	–	–	–
COC(=O)[C@@H]1CCCC[C@@H]1c1ccc(C(F)(F)F)cc1	222	185	439	–	–	–
COC(=O)C1=C(c2ccc(Cl)cc2)CCC1	18	2840	420	2.1	178	–
COC(=O)C1=C(c2ccc(O)cc2)CCCC1	231	573	675	–	499	–
COC(=O)C1=C(c2ccc(Cl)c(Cl)c2)CCCC1	2.1	228	14	0.625	4.9	–
COC(=O)C1=C(c2ccc3ccccc3c2)CCC1	4.1	417	39	7	26	–
COC(=O)C1=C(c2ccc(C(C)(C)C)cc2)CCC1	302	1460	789	–	–	–
COC(=O)C1=C(c2cccc(Cl)c2)CCCCC1	22	463	85	3.78	–	–
CCOC(=O)C1=C(c2cccc([N+](=O)[O-])c2)CCNC1	20.6	3	10	–	–	–
COC(=O)C1=C(c2ccc(OC(F)(F)F)cc2)CCCC1	1660	4680	2540	–	–	–
COC(=O)C1=C(c2ccc(S(C)(=O)=O)cc2)CCC1	–	3390	–	–	–	–
COC(=O)C1=C(c2ccc(Cl)cc2)CCCCC1	15	706	84	2.2	20	–
COC(=O)C1=C(c2ccc3ccccc3c2)CCCCC1	392	532	68	–	–	–
COC(=O)C1=C(c2ccc(C(F)(F)F)cc2)CCCC1	590	4710	2020	–	–	–
COC(=O)[C@@H]1CCCC[C@@H]1c1ccc(OC(F)(F)F)cc1	1180	605	719	–	–	–
COC(=O)[C@@H]1CN(C)CC[C@@H]1c1ccc(I)cc1 (racemic)	0.323	0.287	0.855	–	–	–
COC(=O)[C@@H]1CN(C)CC[C@H]1c1ccc(I)cc1 (racemic)	1.25	2.81	2.3	–	–	–
COC(=O)[C@@H]1CN(C)CC[C@@H]1c1ccccc1 (racemic)	8.51	27	35.2	–	–	–
COC(=O)[C@@H]1CN(C)CC[C@H]1c1ccccc1 (racemic)	17.4	46.7	36.3	–	–	–
COC(=O)[C@@H]1CN(C)CC[C@@H]1c1ccc(Cl)c(Cl)c1 (stereo in doubt)	59.4	–	41.6	–	–	–
COC(=O)[C@@H]1CN(C)CC[C@@H]1c1ccc(Cl)c(Cl)c1 (stereo in doubt; 3a)	0.322	–	3.91	–	–	–
COC(=O)[C@H]1[C@@H](c2ccc(I)cc2)C[C@H]2CC[C@@H]1N2C [IODINE 2BETA-CARBOMETHOXY-3BETA-(4 IODOPHENYL)-TROPANE]	0.004	0.006	0.034	0.009	0.01	0.004
